Laboratory results taken from PubChem BioAssay AID588703 (Broad Institute, 2011).
Active and inactive are the calls of the source. How the calls were made is not given here.

Key:
[1] = HMLE_shTWIST cancer stem cell-like viability inhibition, dose response, CellTiter-Glo luminescence, dry powder (AID 588703); details: HMLE_shTWIST viability, CellTiter-Glo luminescence, 72 h
Procedure, shortened: (§1)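 Material: HMLE_shTWIST stable human breast line, EMT-induced, CSC-like | Quantity: 1000 cells/well | Buffer or medium: Screening medium without serum | Timing: Compound added 24 h after seeding, then 72 h exposure | Measured by: CellTiter-Glo luminescence | Controls: DMSO-only wells as negative control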

[2] = test system: HMLE_shTWIST viability, CellTiter-Glo luminescence, 72 h; assay: as above
Procedure, shortened: as §1

SMILES | outcome [1] | AC50 [2]
O=C(COc1ccc(Cl)cc1Cl)N/N=C/c1cnc[nH]1 | inactive | 
O=C(COc1ccc(Cl)cc1Cl)N/N=C/c1ccc[nH]1 |  | 2.21 µM
Cc1cc(Cl)ccc1OCC(=O)N/N=C/c1ccc[nH]1 |  | 1.6 µM
O=C(N/N=C/c1ccc[nH]1)c1cc2ccccc2o1 |  | 0.18 µM
CC(C)(C)c1ccc2c(c1)OC(C(=O)N/N=C/c1ccc[nH]1)CO2 (configuration not stated) |  | 2.89 µM
O=C(COc1c(Cl)cc(Cl)cc1Cl)N/N=C/c1ccc[nH]1 |  | 0.11 µM
O=C(COc1cc(Cl)ccc1Cl)N/N=C/c1ccc[nH]1 |  | 0.92 µM
